Assay results reported in ChEMBL document CHEMBL1150397, “Towards the first inhibitors of trihydroxynaphthalene reductase from Curvularia lunata: synthesis of artificial substrate, homology modelling and initial screening” (Bioorg Med Chem, 2008).
Activity calls are given as the source filed them. The rule behind the calls is not given here.

Tests used:
[1] = (§1) Inhibition of recombinant Curvularia lunata trihydroxynaphthalene reductase
In short: (§2)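 GST-fusion 3HNR from C. lunata expressed in E. coli BL21-AI, bound on glutathione-Sepharose, thrombin-cleaved, purity checked by SDS-PAGE. Initial rates of DDBO oxidation with NADP+ reduction followed at 340 nm (NADPH absorbance), 25 °C. Conditions: 0.2 µM enzyme, 100 µM DDBO, 500 µM coenzyme, 100 mM phosphate pH 7.0, 1% final DMF. Compounds screened at 100 µM; IC50 determined over 5–200 µM where screening inhibition exceeded 35%.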

Curvularia lunata = test: as §1; settings: for inhibition: concentration not given here; in short: as §2

Row | IC50 [1] [µM] | Activity (Curvularia lunata) | Compound | other results
1 | 120 | – | CCOC(=O)c1cc(=O)c2cc(C)ccc2o1 | –
2 | – | – | Cc1ccc(-c2cc(C(F)(F)F)nn2-c2ccc(S(N)(=O)=O)cc2)cc1 | inhibition (Curvularia lunata): 17%
3 | – | inactive | CC(=O)Nc1ccc(O)cc1 | –
4 | 111 | – | COc1ccc2cc(CCC(C)=O)ccc2c1 [NABUMETONE] | –
5 | – | inactive | CC(C(=O)O)c1cccc(C(=O)c2ccccc2)c1 (configuration not stated) | –
6 | 167 | – | CCOC(=O)c1cc(=O)c2cc(C)cc([N+](=O)[O-])c2o1 | –
7 | 17 | – | CCc1cccc2c3c([nH]c12)C(CC)(CC(=O)O)OCC3 (configuration not stated) [ETODOLAC] | –
8 | – | – | COc1ccc2cc([C@H](C)C(=O)O)ccc2c1 | inhibition (Curvularia lunata): 9%
9 | 66 | – | O=C1CC(=O)c2ccccc21 | –
10 | – | inactive | CC(C)Cc1ccc(C(C)C(=O)O)cc1 (configuration not stated) | –
11 | 108 | – | O=C(O)Cc1ccccc1Nc1c(Cl)cccc1Cl [DICLOFENAC SODIUM] | –
12 | – | inactive | CCOc1ccc(NC(C)=O)cc1 | –
